Experimental findings from ChEMBL document CHEMBL1126303, “Syntheses and affinities of novel organometallic-labeled estradiol derivatives: a structure-affinity relationship” (J Med Chem, 1992) are described below.

Values joined by “and” are separate entries in the source; they are usually repeats but may differ in a detail not shown here. Equal values may be shown once.

This assay deals with Estrogen receptor (Ovis aries) (UniProt P49885+Q9TU15). The assay is described as follows: Relative binding affinity against the estrogen receptor using lamb uterine cytosol as a source of receptor and [3H]-estradiol as a tracer. It is filed as protein assay. The following applies: Uterus. In short, it runs like this:
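Competitive radiometric binding on lamb uterine cytosol (105000g supernatant in 0.05 M Tris-HCl, 0.25 M sucrose, 0.1% β-mercaptoethanol, pH 7.4), 5 mg protein/mL. Incubated 3 h at 0 °C with 2 × 10⁻⁹ M [³H]estradiol plus competitor at nine concentrations, 1×10⁻¹⁰ to 1×10⁻⁶ M. Bound/free separated by protamine sulfate precipitation and filtration, then scintillation counting. Logit-transformed; RBA = IC50 estradiol/competitor ×100; mean of two determinations.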

Sequence of Estrogen receptor (Ovis aries) (Q9TU15 whole entry, looked up, chain 1 of 2): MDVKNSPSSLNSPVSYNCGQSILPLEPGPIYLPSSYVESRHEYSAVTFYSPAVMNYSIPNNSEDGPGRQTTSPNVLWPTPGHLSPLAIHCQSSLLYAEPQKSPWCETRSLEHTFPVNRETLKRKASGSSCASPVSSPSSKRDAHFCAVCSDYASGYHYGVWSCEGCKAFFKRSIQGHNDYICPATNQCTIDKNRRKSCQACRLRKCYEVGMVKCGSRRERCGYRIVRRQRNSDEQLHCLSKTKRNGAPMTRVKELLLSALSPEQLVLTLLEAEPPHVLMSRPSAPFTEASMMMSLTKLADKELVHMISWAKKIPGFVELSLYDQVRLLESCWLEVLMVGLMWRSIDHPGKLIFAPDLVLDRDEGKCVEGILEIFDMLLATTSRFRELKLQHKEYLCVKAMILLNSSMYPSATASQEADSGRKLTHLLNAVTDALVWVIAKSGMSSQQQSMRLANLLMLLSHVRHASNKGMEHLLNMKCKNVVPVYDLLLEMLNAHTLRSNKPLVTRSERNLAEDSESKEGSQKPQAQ
Sequence of Estrogen receptor (Ovis aries) (P49885 whole entry, looked up, chain 2 of 2): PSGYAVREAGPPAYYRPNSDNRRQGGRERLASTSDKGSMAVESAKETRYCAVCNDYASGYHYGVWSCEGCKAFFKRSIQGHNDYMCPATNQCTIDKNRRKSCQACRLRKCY

For “alpha [Cp Ru[eta5-17beta-estradienonyl] [BF4]”, the RBA was 0.44% and 0.46%.
`C[C@]12CC[C@@H]3c4ccc(O)cc4CC[C@H]3[C@@H]1CC[C@@]2(O)C#Cc1ccccc1`: the RBA is 27%.
Take “(17-alpha-phenyl-17beta-estradiol)tricarbonylchromium”: the RBA came to 11%.
17alpha-ferrocenyl-17beta-estradiol registered an RBA of 15%.
As to [Cp Ru(eta5-17beta-estradienonyl)], the RBA turned out to be 0.1%.
Consider `C[C@]12CC[C@@H]3c4ccc(O)cc4CC[C@H]3[C@@H]1CC[C@@]2(O)c1ccccc1`, for which the RBA amounted to 25%.
In turn, “(alpha,beta)-[Cp Ru(17beta-estradiol)][PF6-]” displayed an RBA of 0.1%.
To “(17-alpha(phenylethynyl)-17beta-estradiol)tricarbonylchromium” belongs 24%; to “(alpha,beta)-[Cp*Ru(17beta-estradiol)][CF3SO3]”, 2.9%; to “(17alpha)-[Cp Ruphenyl]-17beta-estradiol)][CF3SO3]”, 0%.
